Reference: PMC4452124 (Toxicology research, 2014)
Where two headings read alike, the source gives them in different places.

Assays:
[1] = target: T1, human BCRP (Homo sapiens, UniProt Q9UNQ0); assay: biochemical
T1 sequence (Q9UNQ0 1-655): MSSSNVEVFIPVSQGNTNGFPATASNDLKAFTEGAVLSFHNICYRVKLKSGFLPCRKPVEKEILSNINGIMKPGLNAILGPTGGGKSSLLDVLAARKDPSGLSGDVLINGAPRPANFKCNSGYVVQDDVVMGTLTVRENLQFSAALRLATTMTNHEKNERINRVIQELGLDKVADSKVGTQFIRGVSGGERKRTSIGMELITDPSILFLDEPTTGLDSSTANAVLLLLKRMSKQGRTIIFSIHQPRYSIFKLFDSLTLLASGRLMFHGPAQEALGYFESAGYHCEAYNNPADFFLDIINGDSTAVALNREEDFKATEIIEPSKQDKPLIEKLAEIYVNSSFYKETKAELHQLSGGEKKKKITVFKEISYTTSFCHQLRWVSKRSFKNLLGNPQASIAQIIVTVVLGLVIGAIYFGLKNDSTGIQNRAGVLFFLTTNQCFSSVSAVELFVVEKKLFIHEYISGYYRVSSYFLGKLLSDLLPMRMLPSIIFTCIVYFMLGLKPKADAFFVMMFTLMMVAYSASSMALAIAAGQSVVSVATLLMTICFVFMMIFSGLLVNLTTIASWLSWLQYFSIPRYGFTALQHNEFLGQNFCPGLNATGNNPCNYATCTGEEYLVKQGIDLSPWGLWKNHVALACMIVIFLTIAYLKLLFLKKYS

[2] = target: T1, human BCRP; assay: biochemical; remark: listed apart in the source
[3] = target: T2, BCRP in BeWo cells (Homo sapiens, UniProt Q9UNQ0)
T2 sequence (Q9UNQ0 1-655): T1 sequence (Q9UNQ0 1-655)

[4] = target: T1, human BCRP; assay: BCRP ATPase assay, activation of baseline activity; format: biochemical; details: absence of sulfasalazine
[5] = target: T1, human BCRP
[6] = tested on: BCRP (Q141K variant); assay: alamarBlue cell viability, HEK cells expressing Q141K BCRP; format: cell-based; details: human
[7] = alamarBlue cell viability, HEK cells expressing empty vector; format: cell-based; details: human
[8] = tested on: BCRP (wild-type); assay: alamarBlue cell viability, HEK cells expressing WT BCRP; format: cell-based; details: human
[9] = target: T3, WT BCRP in HEK cells (Homo sapiens, UniProt Q9UNQ0); assay: Hoechst 33342 fluorescent substrate transport assay in WT BCRP HEK cells; format: cell-based; details: Hoechst 33342 7 μM
T3 sequence (Q9UNQ0 1-655): T1 sequence (Q9UNQ0 1-655)

[10] = tested on: BCRP protein expression in BeWo cells; assay: Western blot of BCRP protein in BeWo cells after zearalenone exposure; format: cell-based, human; details: 48 h, 1 or 10 μM
Outline: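 BeWo choriocarcinoma cells grown in DMEM F-12 with 10% FBS and 1% penicillin-streptomycin at 37°C, 5% CO2, used at 80–90% confluence, then exposed to test compound (0, 1 or 10 μM). Lysate protein measured by BCA; 5 μg resolved on 4–12% Bis-Tris SDS gels and probed for BCRP (~72 kDa), with β-actin as loading control. Bands semi-quantified.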

[11] = target: T4, Bcrp (Mus musculus, UniProt Q7TMS5); assay: Pilot study of plasma zearalenone in Bcrp-null versus wild-type mice; format: in vivo; details: after oral dosing, pilot studies, data not shown
T4 sequence (Q7TMS5 1-657): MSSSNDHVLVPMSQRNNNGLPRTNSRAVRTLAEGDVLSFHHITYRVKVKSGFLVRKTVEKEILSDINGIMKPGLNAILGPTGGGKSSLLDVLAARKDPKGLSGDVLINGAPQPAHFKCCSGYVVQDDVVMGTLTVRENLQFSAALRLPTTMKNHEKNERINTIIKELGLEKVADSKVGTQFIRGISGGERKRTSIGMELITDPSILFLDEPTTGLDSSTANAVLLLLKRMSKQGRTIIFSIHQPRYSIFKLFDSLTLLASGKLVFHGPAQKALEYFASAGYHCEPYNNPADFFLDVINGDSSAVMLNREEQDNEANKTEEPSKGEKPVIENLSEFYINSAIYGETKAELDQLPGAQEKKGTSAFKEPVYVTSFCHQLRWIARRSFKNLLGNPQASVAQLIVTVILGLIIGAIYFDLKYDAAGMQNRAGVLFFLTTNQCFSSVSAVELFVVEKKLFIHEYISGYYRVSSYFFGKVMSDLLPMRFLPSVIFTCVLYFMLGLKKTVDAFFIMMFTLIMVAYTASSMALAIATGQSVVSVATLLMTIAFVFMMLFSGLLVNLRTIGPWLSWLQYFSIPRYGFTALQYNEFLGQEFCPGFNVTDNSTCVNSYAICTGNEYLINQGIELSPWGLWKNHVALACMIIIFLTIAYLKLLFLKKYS

[12] = target: T2, BCRP in BeWo cells; assay: Intracellular zearalenone accumulation by ELISA in BeWo cells; format: cell-based; details: zearalenone 10 μM, Ko143 1 μM
[13] = Inhibitory Concentration (IC50) Vesicle Assay, Lucifer yellow (50 μM) transport, 2 min, 37°C
[14] = BeWo cells, Hoechst 33342 15 μM

Row | Structure (SMILES) | IC50 [1] | IC50 [2, 13] | Concentration that increased intracellular Hoechst 33342 fluorescence [3, 14] | other results
1 | Fc1ccc([C@]2(Cn3cncn3)O[C@H]2c2ccccc2Cl)cc1 (racemic) [Epoxiconazole, epoxiconazole] | > 100 µM | 64.7 µM | – | –
2 | CC(C)(c1ccc(O)cc1)c1ccc(O)cc1 [Bisphenol A, bisphenol A] | > 100 µM | 55.5 µM | 50 µM | –
3 | O=c1c(-c2ccc(O)cc2)coc2cc(O)cc(O)c12 [Genistein, genistein] | – | – | – | Concentration that stimulated baseline ATPase activity [4]: ≥ 0.01 µM; Concentration that increased intracellular Hoechst 33342 fluorescence ([3]; human): ≥ 10 µM; Increase in retention of Hoechst 33342 ([3]; human): 50–100%; Change in BCRP-mediated ATPase activity [5]: no change in ATPase activity was detected; IC50 ([2]; Inhibitory Concentration (IC50) Vesicle Assay): 1.9 µM
4 | COc1ccc(C(c2ccc(OC)cc2)C(Cl)(Cl)Cl)cc1 [Methoxychlor, methoxychlor] | 5.2 µM | 38 µM | 100 µM | –
5 | O=C1c2c(O)ccc(O)c2C(=O)c2c(NCCNCCO)ccc(NCCNCCO)c21 [Mitoxantrone, mitoxantrone, reference compound] | – | – | – | CC50 [6]: 1.14 µM; CC50 [7]: 0.34 µM; CC50 [8]: 3.19 µM
6 | CCCCC(C#N)(Cn1cncn1)c1ccc(Cl)cc1 (stereo not drawn) [Myclobutanil, myclobutanil] | 79 µM | 62.7 µM | – | –
7 | CCCN(CCOc1c(Cl)cc(Cl)cc1Cl)C(=O)n1ccnc1 [Prochloraz, prochloraz] | 42.6 µM | 18.7 µM | – | –
8 | C#CCOS(=O)OC1CCCCC1Oc1ccc(C(C)(C)C)cc1 (stereo not drawn) [Propargite, propargite] | 2.6 µM | 31.8 µM | – | –
9 | CCCC1COC(Cn2cncn2)(c2ccc(Cl)cc2Cl)O1 (stereo not drawn) [Propiconazole, propiconazole] | 63.6 µM | 51.3 µM | – | –
10 | CC(C)(C)C(O)(CCc1ccc(Cl)cc1)Cn1cncn1 (stereo not drawn) [Tebuconazole, tebuconazole] | > 100 µM | 41.1 µM | – | –
11 | CCC[CH2][Sn]([CH2]CCC)[CH2]CCC [Tributyltin, tributyltin] | – | – | ≥ 10 µM | Increase in retention of Hoechst 33342 ([3]; BeWo cells): 50–100%; IC50 ([2]; read-out: Inhibitory Concentration (IC50) Vesicle Assay, Lucifer yellow (50 μM) transport, 2 min, 37°C): 30.5 µM
12 | C[C@H]1CCCC(=O)CCC/C=C/c2cc(O)cc(O)c2C(=O)O1 [Zearalenone, zearalenone] | 40.6 µM | 4.8 µM | 50 µM | Concentrations that increased Hoechst accumulation [9]: 10 to 100 µM; CC50 at 72 h [6]: 40.6 µM; CC50 at 72 h [7]: 45.6 µM; Effect on BCRP protein expression [10]: did not alter BCRP protein expression; Plasma zearalenone levels, Bcrp-null mice compared to wild-types [11]: ~ 10 fold; CC50 at 72 h [8]: 171 µM; Increase of intracellular zearalenone levels on BCRP inhibition with Ko143 [12]: 2.7 fold
